Tests used:
NIH3T3 [1] = assay: Cytotoxicity against mouse NIH/3T3 cells selected at 1 ug/mL colchicine after 72 hrs by MTT assay; type: functional, cell-based; settings: NIH3T3, 72 h
In short: (§1)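 Grown in DMEM with 10% FBS. MTT assay: 4000 cells/well, 24 h settling, serial dilutions of drug, 72 h at 37 °C in 5% CO2. MTT in IMDM 4 h, then acidified ethanol 15 min, A570 with 690 nm background. IC50 is the concentration reducing absorbance to 50% of untreated control. Three experiments in triplicate. KB-V1-R comes from KB-V1 grown long-term drug-free.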

NIH3T3 [2] = assay: Cytotoxicity against mouse NIH/3T3 cells transfected with wild-type P-gp G185 after 72 hrs by MTT assay; type: functional, cell-based; settings: NIH3T3, 72 h; in short: as §1
[3] = Cytotoxicity against doxorubicin-selected human ZR-75B cells after 72 hrs by MTT assay; type: functional, cell-based
In short: (§2)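 Lines grown in RPMI with 10% FBS and 2 mM L-glutamine. MTT assay: 4000 cells/well attached 24 h before serially diluted drug, then 72 h exposure at 37 °C, 5% CO2. MTT in IMDM 4 h, lysis in acidified ethanol 15 min, absorbance 570 nm minus 690 nm. IC50 is the concentration halving untreated absorbance. Three independent experiments, each in triplicate.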

[4] = Cytotoxicity against P-gp-negative human KB-3-1 cells after 72 hrs by MTT assay in presence of 100 nM TQR; settings: KB 3-1, 72 h
[5] = Cytotoxicity against adriamycin-selected human MES-SA cells after 72 hrs by MTT assay; type: functional, cell-based
In short: (§3)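 MES-SA and MES-SA/Dx5 lines kept in McCoy's 5A with 10% FBS. MTT assay: seeded at 4000 cells/well for 24 h, serial drug dilutions, 72 h at 37 °C and 5% CO2. MTT 4 h, acidified ethanol lysis, A570 corrected at 690 nm. IC50 is 50% absorbance versus untreated wells. Three separate experiments in triplicate.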

[6] = Cytotoxicity against P-gp expressing human KBV1 cells after 72 hrs by MTT assay in presence of 1 uM verapamil; type: functional, cell-based; settings: KB-V1, 72 h
In short: (§4)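 KB-3-1 and KB-V1 cells in DMEM. Test drug co-administered with a P-gp inhibitor at: verapamil 1 uM, CsA 10 uM, DCPQ 100 nM, TQR 100 nM. MTT assay after 72 h at 37 °C: 4000 cells/well, MTT 4 h, acidified ethanol, A570 corrected at 690 nm. IC50 ± SD at 50% of untreated absorbance. Three experiments in triplicate.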

MDA-MB-231 [7] = assay: Cytotoxicity against human MDA-MB-231 cells after 72 hrs by MTT assay; type: functional, cell-based; settings: MDA-MB-231, 72 h; in short: as §2
SW-620 [8] = assay: Cytotoxicity against human SW620 cells after 72 hrs by MTT assay; type: functional, cell-based; settings: SW-620, 72 h; in short: as §2
[9] = Cytotoxicity against P-gp expressing human KBV1 cells after 72 hrs by MTT assay in presence of 100 uM DCPQ; settings: KB-V1, 72 h
NIH3T3 [10] = assay: Cytotoxicity against 2.4 ug/mL vincristine selected mouse NIH/3T3 cells transfected with P-gp Ser to Asp phosphorylation mutant after 72 hrs by MTT assay; type: functional, cell-based; settings: NIH3T3, 72 h; in short: as §1
[11] = Selectivity ratio of IC50 for pig LLC-PK1 cells transfected with empty vector to IC50 for pig LLC-PK1 cells; type: ADME, cell-based, Sus scrofa; settings: read-out: Ratio IC50
In short: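 Selectivity ratio: IC50 in the parental or empty-vector cells divided by IC50 in the P-gp-expressing cells (KB-V1, or ABCB1-transfected LLC-PK1). MTT assay: 4000 cells/well established for 24 h, then 72 h exposure to serially diluted drug at 37 °C, 5% CO2. MTT for 4 h, acidified ethanol lysis, A570 corrected at A690. IC50 is the concentration giving 50% of untreated absorbance, from at least three experiments.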

[12] = Cytotoxicity against human Ew36 cells after 72 hrs by MTT assay; type: functional, cell-based; settings: Ew36, 72 h; in short: as §2
[13] = Cytotoxicity against P-gp-negative human KB-3-1 cells after 72 hrs by MTT assay in presence of 10 uM CsA; type: functional, cell-based; settings: KB 3-1, 72 h; in short: as §4
NIH3T3 [14] = assay: Cytotoxicity against mouse NIH/3T3 cells after 72 hrs by MTT assay; type: cell-based; settings: NIH3T3, 72 h; in short: as §1
[15] = Cytotoxicity against P-gp-negative human KB-3-1 cells after 72 hrs by MTT assay in presence of 100 nM DCPQ; settings: KB 3-1, 72 h
[16] = Cytotoxicity against human ZR-75B cells after 72 hrs by MTT assay; type: functional, cell-based; in short: as §2
CHO [17] = assay: Cytotoxicity against CHO cells selected at 1 ug/mL colchicine after 72 hrs by MTT assay; type: functional, cell-based; settings: Cricetulus griseus
In short: (§5)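 CHO and colchicine-selected C5 cells kept in AlphaMEM with 10% FBS. MTT assay: 4000 cells/well settled 24 h, then serially diluted drug added. Incubated 72 h at 37 °C, 5% CO2. MTT in IMDM for 4 h, then acidified ethanol lysis for 15 min. Read A570, background-corrected at 690 nm. IC50 is the concentration giving 50% of untreated absorbance. Three experiments, each in triplicate.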

HEK293 [18] = assay: Cytotoxicity against human HEK293 cells transfected with plasmid expressing MDR1 after 72 hrs by MTT assay; type: functional, cell-based; settings: HEK293, 72 h
In short: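 ABCB1-transfected HEK293 grown in DMEM with 10% FBS and 1 mg/mL G418. MTT assay: 4000 cells/well for 24 h, serial drug dilutions, 72 h at 37 °C, 5% CO2. MTT 4 h, acidified ethanol lysis, A570 corrected at 690 nm. IC50 at 50% of untreated absorbance. Three experiments in triplicate.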

[19] = Cytotoxicity against human Ew36 cells selected at 120 ng/mL vincristine after 72 hrs by MTT assay; type: functional, cell-based; settings: Ew36, 72 h; in short: as §2
LLC-PK1 [20] = assay: Cytotoxicity against pig LLC-PK1 cells transfected with empty vector after 72 hrs by MTT assay; type: cell-based; settings: Sus scrofa, LLC-PK1, 72 h
In short: (§6)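 LLC-PK1 empty-vector lines grown in M199 with 10% FBS; transfected lines also in 0.5 mg/mL G418. MTT assay: 4000 cells/well for 24 h, then serially diluted drug for 72 h at 37 °C, 5% CO2. MTT 4 h, acidified ethanol, A570 minus 690 nm. IC50 is 50% of untreated absorbance. Triplicate wells, three experiments.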

[21] = Cytotoxicity against P-gp expressing human KBV1 cells after 72 hrs by MTT assay in presence of 10 uM CsA; type: functional, cell-based; settings: KB-V1, 72 h; in short: as §4
OVCAR-8 = assay: Cytotoxicity against human OVCAR8 cells after 72 hrs by MTT assay; type: functional, cell-based; settings: OVCAR-8, 72 h; in short: as §2
NCI/ADR-RES = assay: Cytotoxicity against adriamycin-selected human NCI/ADR-RES cells after 72 hrs by MTT assay; type: functional, cell-based; in short: as §2
[22] = Aqueous solubility of the compound; type: physicochemical; settings: buffer
SW-620 [23] = assay: Cytotoxicity against human SW620 cells selected at 20 ng/mL adriamycin after 72 hrs by MTT assay; type: functional, cell-based; settings: SW-620, 72 h; in short: as §2
NIH3T3 [24] = assay: Cytotoxicity against mouse NIH/3T3 cells transfected with wild type p-glycoprotein ABCB1 selected at 600 ug/ml vincristine after 72 hrs by MTT assay; type: functional, cell-based; settings: NIH3T3, 72 h, in the assay text read “600 ng/ml” for “600 ug/ml”; in short: as §1
[25] = Cytotoxicity against P-gp expressing human KBV1 cells after 72 hrs by MTT assay in presence of 100 nM TQR; settings: KB-V1, 72 h
LLC-PK1 [26] = assay: Cytotoxicity against pig LLC-PK1 cells after 72 hrs by MTT assay; type: cell-based; settings: Sus scrofa, LLC-PK1, 72 h; in short: as §6
[27] = Cytotoxicity against human MES-SA cells after 72 hrs by MTT assay; type: functional, cell-based; in short: as §3
[28] = Cytotoxicity against P-gp-negative human KB-3-1 cells after 72 hrs by MTT assay in presence of 1 uM verapamil; type: functional, cell-based; settings: KB 3-1, 72 h; in short: as §4
NIH3T3 [29] = assay: Cytotoxicity against mouse NIH/3T3 cells selected at 30 ug/ml vincristine after 72 hrs by MTT assay; type: functional, cell-based; settings: NIH3T3, 72 h, in the assay text read “30 ng/ml” for “30 ug/ml”; in short: as §1
HEK293 [30] = assay: Cytotoxicity against human HEK293 cells after 72 hrs by MTT assay; type: functional, cell-based; settings: HEK293, 72 h; in short: as §1
CHO [31] = assay: Cytotoxicity against CHO cells after 72 hrs by MTT assay; type: cell-based; settings: Cricetulus griseus; in short: as §5
MDA-MB-231 [32] = assay: Cytotoxicity against human MDA-MB-231 cells selected at 100 ug/ml vinblastine after 72 hrs by MTT assay; type: functional, cell-based; settings: MDA-MB-231, 72 h, in the assay text read “100 ng/ml” for “100 ug/ml”; in short: as §2

For `COc1ccc(NC(=S)NNC2=c3ccccc3=NC2=O)cc1`, the IC50 (NIH3T3 [1]) was 3.17 µM, the IC50 (NIH3T3 [2]) was 1.06 µM and the IC50 [3] was 1.21 µM. For the same compound, the IC50 [4] was 12.1 µM, the IC50 [5] was 13.8 µM and the IC50 [6] was 2.23 µM. It also gave an IC50 (MDA-MB-231 [7]) of 13.8 µM, an IC50 (SW-620 [8]) of 9.04 µM and an IC50 [9] of 14 µM. It also gave an IC50 (NIH3T3 [10]) of 3.14 µM, a selectivity ratio [11] of 9.2 and an IC50 [12] of 2.48 µM. The IC50 [13] was 11.4 µM, the IC50 (NIH3T3 [14]) was 8.12 µM and the IC50 [15] was 12.4 µM. The IC50 [16] was 5.06 µM, the IC50 (CHO [17]) was 0.97 µM and the IC50 (HEK293 [18]) was 2.55 µM. For the same compound, the IC50 [19] was 0.99 µM, the IC50 (LLC-PK1 [20]) was 36.8 µM and the IC50 [21] was 8.33 µM. It also gave an IC50 (OVCAR-8) of 6.69 µM, an IC50 (NCI/ADR-RES) of 3.79 µM and a solubility [22] of under 0.2 µg/mL. It also gave an IC50 (SW-620 [23]) of 3.74 µM, an IC50 (NIH3T3 [24]) of 3.59 µM and an IC50 [25] of 11.6 µM. It also gave an IC50 (LLC-PK1 [26]) of 3.99 µM, an IC50 [27] of 22.4 µM and an IC50 [28] of 9.68 µM. For the same compound, the IC50 (NIH3T3 [29]) was 4.58 µM, the IC50 (HEK293 [30]) was 6.23 µM and the IC50 (CHO [31]) was 3.04 µM. It also gave an IC50 (MDA-MB-231 [32]) of 4.86 µM.

Reference: ChEMBL document CHEMBL1914305, “Synthesis and structure-activity evaluation of isatin-β-thiosemicarbazones with improved selective activity toward multidrug-resistant cells expressing P-glycoprotein” (J Med Chem, 2011)
